Values joined by “and” are separate entries in the source; they are usually repeats but may differ in a detail not shown here. Equal entries are not always repeated.
Columns and labels:
HL-60 = assay: In vitro cytotoxicity against human leukemic HL-60 cell line.; format: functional, cell-based
How it was run: (§1)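 Growth inhibition over 72 h by XTT tetrazolium microculture assay with phenazine methosulfate-XTT for 6 h at 37 °C. Absorbance read at 450 and 630 nm. Six to seven concentrations per compound; IC50 from median-effect plot.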

DNA topoisomerase II = DNA topoisomerase II (Homo sapiens, UniProt P11388+Q02880); assay: In vitro 50% inhibition of topoisomerase II mediated k-DNA decatenation; format: protein assay
CCRF S-180 = assay: The compound was tested for the cytotoxicity against S180 cell lines; format: functional, cell-based; conditions: Mus musculus; how it was run: as §1
L1210 = assay: The compound was tested for the cytotoxicity against L1210 cell lines; format: functional, cell-based; conditions: Mus musculus; how it was run: as §1
CEM-VM1 = assay: The compound was tested for the cytotoxicity against human leukemic CEM/VM-1 cell lines; format: functional, cell-based
[1] = The compound was tested for the cytotoxicity DC-3F cell lines; format: functional, cell-based; conditions: Cricetulus griseus, DC3F
CCRF-CEM = assay: The compound was tested for the cytotoxicity against human leukemic CCRF-CEM cell lines; format: functional, cell-based
CEM-VLB = assay: The compound was tested for the cytotoxicity against human leukemic CEM/VBL cell lines; format: functional, cell-based
DC3F/AD-II = assay: The compound was tested for the cytotoxicity against human leukemic DC-3F/ADII cell lines, activity is expressed as IC50 values.; format: functional, cell-based; conditions: Cricetulus griseus
Mus musculus [2] = assay: The compound ( ip) was tested for change in average weight of BDF2 mice bearing E0771 mammary adenocarcinoma.
Mus musculus [3] = assay: The compound (7.5 mg/kg, ip) was tested for change in average weight of BDF2 mice bearing B16 melanoma.; format: functional
How it was run: (§2)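 BD2F1 female mice, 19-21 g, carrying subcutaneous tumor brei (0.2 mL); compounds in DMSO given ip once daily × 5 starting day 3. Average body weight change (g) taken on day 14. Five mice per dose; untreated and DMSO-vehicle controls.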

Mus musculus [4] = assay: The compound (7.5 mg/kg, ip) was tested for change in average weight of BDF2 mice bearing E0771 mammary adenocarcinoma; format: functional; how it was run: as §2
Mus musculus [5] = assay: The compound (10 mg/kg, ip) was tested for change in average weight of BDF2 mice bearing Lewis lung carcinoma.
Mus musculus [6] = assay: The compound (7.5 mg/kg, ip) was tested for change in average weight of BDF2 mice bearing Lewis lung carcinoma.; format: functional; how it was run: as §2
Mus musculus [7] = species on record: Mus musculus; assay: Average tumor volume of the E0771 mammary adenocarcinoma,; format: functional
How it was run: (§3)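 BD2F1 female mice, 19-21 g, given subcutaneous 0.2 mL solid tumor brei; dosed ip in DMSO daily for 5 days from day 3 (AHMA 7.5-10 mg/kg, VP-16 10, m-AMSA 5 mg/kg). Tumor volume on day 14 as length × width × width/2 (mm3), expressed as T/C versus untreated. Five mice per dose; DMSO-only group included; two experiments.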

Mus musculus [8] = assay: The compound (10 mg/kg, ip) was tested for change in average weight of BDF2 mice bearing B16 melanoma.
Mus musculus [9] = species on record: Mus musculus; assay: Average tumor volume of the B-16 melanoma; format: functional; how it was run: as §3
Mus musculus [10] = species on record: Mus musculus; assay: Average tumor volume of the Lewis lung carcinoma; format: functional; how it was run: as §3

IC50 (DNA topoisomerase II)	Compound	IC50 (HL-60)	IC50 (L1210)	other results
> 100 µM	OCc1ccc(Oc2c3ccccc3nc3ccccc23)cc1	12800 nM	–	–
50 µM	CC(C)NC(=O)OCc1ccc(Sc2c3ccccc3nc3ccccc23)cc1	2830 nM	–	–
20 µM	CNC(=O)OCc1ccc(Oc2c3ccccc3nc3ccccc23)cc1	680 nM	–	–
20 µM	CNC(=O)OCc1ccc(Sc2c3ccccc3nc3ccccc23)cc1	1960 nM	–	–
20 µM	CC(C)NC(=O)OCc1ccc(Oc2c3ccccc3nc3ccccc23)cc1	1490 nM	–	–
50 µM	CNC(=O)OCc1ccc(Oc2c3ccccc3nc3cc(OC)ccc23)cc1	950 nM	–	–
< 1 µM	CC(=O)CCC(=O)Nc1cc(CO)cc(Nc2c3ccccc3nc3ccccc23)c1	25 nM	45 nM	IC50 (CCRF S-180): 70 nM

The next lines start with the molecule.

Compound	IC50 (DNA topoisomerase II)	IC50 (HL-60)	IC50 (L1210)	other results
COc1ccc2c(Sc3ccc(COC(=O)NC(C)C)cc3)c3ccccc3nc2c1	> 100 µM	1550 nM	–	–
O=C(O)CCC(=O)Nc1cc(COC(=O)CCC(=O)O)cc(Nc2c3ccccc3nc3ccccc23)c1	> 100 µM	4300 nM	990 nM	IC50 (CCRF S-180): 1830 nM
COc1ccc2c(Oc3ccc(COC(=O)NC(C)C)cc3)c3ccccc3nc2c1	> 100 µM	420 nM	–	–
CNC(=O)OCc1ccc(Sc2c3ccccc3nc3cc(OC)ccc23)cc1	> 100 µM	2710 nM	–	–
CC(=O)CCC(=O)Nc1cc(COC(=O)CCC(C)=O)cc(Nc2c3ccccc3nc3ccccc23)c1	< 1 µM	15 nM	98 nM	IC50 (CCRF S-180): 97 nM
OCc1ccc(Sc2c3ccccc3nc3ccccc23)cc1	> 100 µM	3330 nM	–	–
COc1ccc2c(Sc3ccc(CO)cc3)c3ccccc3nc2c1	50 µM	1830 nM	–	–
Nc1cc(CO)cc(Nc2c3ccccc3nc3ccccc23)c1	1 µM	–	16 nM	IC50 (CEM-VM1): 1600 nM; IC50 [1]: 5 nM; IC50 (CCRF S-180): 30 nM; IC50 (CCRF-CEM): 263 nM; IC50 (CEM-VLB): 3.79 µM; IC50 (DC3F/AD-II): 54 nM
COc1ccc2c(Oc3ccc(CO)cc3)c3ccccc3nc2c1	20 µM	1040 nM	–	–
O=C(O)CCC(=O)Nc1cc(CO)cc(Nc2c3ccccc3nc3ccccc23)c1	20 µM	5000 nM	330 nM	IC50 (CCRF S-180): 1070 nM
CC(=O)OCc1cc(N)cc(Nc2c3ccccc3nc3ccccc23)c1	–	28 nM	34 nM	–
CC(=O)Nc1cc(CO)cc(Nc2c3ccccc3nc3ccccc23)c1	–	18 nM	28 nM	–
Cl.Nc1cc(CO)cc(Nc2c3ccccc3nc3ccccc23)c1	–	25 nM	–	AWC (Mus musculus [2]): 0.6 g; AWC (Mus musculus [3]): -0.3 g; AWC (Mus musculus [4]): 0.6 g; AWC (Mus musculus [5]): -0.4 g; AWC (Mus musculus [6]): 0.1 g; T/C (Mus musculus [7]): 0.13 and 0.14; AWC (Mus musculus [8]): -1.9 g; T/C (Mus musculus [9]): 0.23 and 0.18; T/C (Mus musculus [10]): 0.55 and 0.23
